Measured values published in ChEMBL document CHEMBL1155261, “Synthesis and biological evaluation of SANT-2 and analogues as inhibitors of the hedgehog signaling pathway” (Bioorg Med Chem, 2009).

Tests used:
[1] = molecular target: Sonic hedgehog protein (Mus musculus) (UniProt Q62226); test: Ratio of compound IC50 to cyclopamine IC50 for inhibition of SHH in mouse Shh-Light2 cells; assay type: functional, cell-based; conditions: Shh Light II
Oryzias latipes [2] = test: Teratogenic activity in Oryzias latipes CAB embryo assessed as induction of cyclopia phenotype at 0.01 to 100 uM; assay type: organism-based; conditions: in vivo
Method in brief: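 CAB-strain medaka kept at 26 °C on a 14:10 h light/dark cycle. Fertilized eggs exposed from 4–5 hpf to 5 days post fertilisation at 26 °C in tap water (pH 8–8.2) with 0.1% methylene blue. Compounds added from ethanol stocks at 1% final solvent; controls received 1% ethanol. Embryos inspected visually for cyclopia (reduced eye distance).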

Oryzias latipes [3] = test: Teratogenic activity in Oryzias latipes embryo assessed as induction of cyclopia phenotype at 12.5 uM; assay type: organism-based; conditions: in vivo
Method in brief: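 Medaka (CAB strain) fertilized eggs, collected within 1–2 h post fertilization, exposed from 4–5 hpf to 5 days post fertilisation at 26 °C in tap water (pH 8–8.2) with 0.1% methylene blue; compounds added from ethanol stocks, final 1% ethanol, controls 1% ethanol. Tested range 0.01–100 µM. Embryos visually scored for cyclopia (reduced eye distance).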

Compound | Ratio IC50 [1] | Activity (Oryzias latipes [2]) | Activity (Oryzias latipes [3])
O=C(Nc1ccc(Cl)c(-c2nc3ccccc3[nH]2)c1)c1cccc(C(F)(F)F)c1 | 11 | Non-toxic | –
N#Cc1ccc(C(=O)Nc2ccc(Cl)c(-c3nc4ccccc4[nH]3)c2)cc1 | 7.1 | – | –
CN(C)c1ccc(C(=O)Nc2ccc(Cl)c(-c3nc4ccccc4[nH]3)c2)cc1 | 6.9 | – | –
COc1ccccc1C(=O)Nc1ccc(Cl)c(-c2nc3ccccc3[nH]2)c1 | 1.5 | – | –
CCOc1cc(C(=O)Nc2ccc(Cl)c(-c3nc4ccccc4[nH]3)c2)cc(OCC)c1OCC | – | Non-toxic | –
O=C(Nc1ccc(Cl)c(-c2nc3ccccc3[nH]2)c1)c1ccc(F)cc1 | 5.2 | – | –
CC1=C2C[C@H]3[C@@H](CC=C4C[C@@H](O)CC[C@@]43C)[C@@H]2CC[C@]12O[C@@H]1C[C@H](C)CN[C@H]1[C@H]2C [CYCLOPAMINE] | 11 | Non-toxic | Toxic
COc1cc(C(=O)Nc2ccc(Cl)c(-c3nc4ccccc4[nH]3)c2)cc(OC)c1OC | – | Non-toxic | –
COc1ccc(C(=O)Nc2ccc(Cl)c(-c3nc4ccccc4[nH]3)c2)cc1 | 11 | – | –
CCOc1cc(C(=O)Nc2cccc(-c3nc4ccccc4[nH]3)c2)cc(OCC)c1OCC | 1 | – | –
O=C(Nc1ccc(Cl)c(-c2nc3ccccc3[nH]2)c1)c1ccc(Cl)cc1 | 5.9 | – | –
O=C(Nc1ccc(Cl)c(-c2nc3ccccc3[nH]2)c1)c1ccccc1 | 8 | – | –
